The structures appear in SMILES notation. Activity calls are given as the source filed them. No cut-off for these calls is given here.

The target of data set [1] is Autotaxin (Homo sapiens, UniProt Q13822). The data set can be described thus: Inhibition of human ATX using LPC (16:0) as substrate after 30 mins by horseradish peroxidase/choline oxidase coupled enzyme based spectrophotometric analysis.
Data set [2] has as its target Voltage-gated inwardly rectifying potassium channel KCNH2 (Homo sapiens, UniProt Q12809). Nature of the data set: Inhibition of human ERG by automated patch clamp assay. A general note: The patch-clamp technique gives a direct electrical read-out from membranes.
A short description of data set [3]: Plasma clearance in rat at 1 mg/kg, iv. Type of data set: ADME, organism-based.
The next data set addresses Cytochrome P450 3A4 (Homo sapiens, UniProt P08684). Nature of the data set: Time-dependent inhibition of human liver microsomes CYP3A4. Type of data set: ADME. Background: Liver microsomes are vesicles of endoplasmic reticulum, rich in cytochrome P450 enzymes.
A short description of data set [4]: Plasma clearance in mouse at 1 mg/kg, iv. Type of data set: ADME, organism-based.
A short description of data set [5]: Oral bioavailability in mouse at 5 mg/kg. Type of data set: ADME, organism-based. Particulars: in vivo.
Data set [6] in a line: Oral bioavailability in rat at 5 mg/kg. Type of data set: ADME, organism-based. The note with it: in vivo.
Data set [7] addresses Autotaxin (Rattus norvegicus, UniProt Q64610). Nature of the data set: Inhibition of ATX in rat plasma assessed as reduction in LPA 18:2 production after 2 hrs by LC-MS/MS analysis.
Data set [8] is described as follows: Chemical stability of the compound in DMSO by LC-MS analysis. Type of data set: physicochemical.
Data set [9] can be described thus: Chemical stability of the compound in DMSO by 1H NMR analysis. Type of data set: physicochemical.
Data set [10] has as its system Mus musculus. Nature of the data set: Anti-fibrotic activity in BML-induced pulmonary fibrosis C57BL/6 mouse model assessed as reduction in fibrosis with damage of pulmonary structure at 50 mg/kg, po administered bid with 7.5 hrs interval between 2 doses for 21 days relative to control. Type of data set: functional, organism-based. An outline of the steps: (§1)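 Male C57Bl/6 mice, 11 weeks at delivery, anesthetized and given intranasal bleomycin 30 μg/50 μL; PBS controls. Oral dosing twice daily, 7.5 h apart, 10 mL/kg, from challenge day for 21 days: test agent in PEG 200/0.5% MC, pirfenidone in 0.5% CMC, vehicle controls; 14−24 mice per group. Lungs stained by Mallory method, scored 1–5 (Matsuse-modified Ashcroft) as mean of 10 low-power fields; group median, Mann−Whitney.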

Data set [11] has as its system Mus musculus. Nature of the data set: Anti-fibrotic activity in BML-induced pulmonary fibrosis C57BL/6 mouse model assessed as reduction in fibrotic thickening of aveolar/bronchial walls at 50 mg/kg, po administered bid with 7.5 hrs interval between 2 doses for 21 days relative to control. Type of data set: functional, organism-based. An outline of the steps: as §1

In data set [12] the test system is Mus musculus. The data set can be described thus: Anti-fibrotic activity in BML-induced pulmonary fibrosis C57BL/6 mouse model assessed as reduction in fibrous area with severe distortion of lung structure at 50 mg/kg, po administered bid with 7.5 hrs interval between 2 doses for 21 days relative to control. Type of data set: functional, organism-based. An outline of the steps: as §1

Sequence of Cytochrome P450 3A4 (P08684 whole entry): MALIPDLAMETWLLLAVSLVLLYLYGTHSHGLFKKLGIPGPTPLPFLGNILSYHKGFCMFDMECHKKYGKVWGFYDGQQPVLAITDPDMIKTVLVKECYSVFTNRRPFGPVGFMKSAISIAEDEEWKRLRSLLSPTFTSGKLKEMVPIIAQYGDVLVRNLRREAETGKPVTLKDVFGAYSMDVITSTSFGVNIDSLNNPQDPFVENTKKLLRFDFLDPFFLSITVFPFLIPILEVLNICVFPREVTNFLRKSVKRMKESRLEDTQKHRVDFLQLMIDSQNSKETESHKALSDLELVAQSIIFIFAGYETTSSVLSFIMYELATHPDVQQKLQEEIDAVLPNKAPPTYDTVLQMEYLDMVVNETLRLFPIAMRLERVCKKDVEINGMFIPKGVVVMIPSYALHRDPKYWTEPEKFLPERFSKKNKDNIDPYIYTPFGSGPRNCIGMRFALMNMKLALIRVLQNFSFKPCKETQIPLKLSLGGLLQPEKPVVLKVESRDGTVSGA
Sequence of Voltage-gated inwardly rectifying potassium channel KCNH2 (Q12809 whole entry): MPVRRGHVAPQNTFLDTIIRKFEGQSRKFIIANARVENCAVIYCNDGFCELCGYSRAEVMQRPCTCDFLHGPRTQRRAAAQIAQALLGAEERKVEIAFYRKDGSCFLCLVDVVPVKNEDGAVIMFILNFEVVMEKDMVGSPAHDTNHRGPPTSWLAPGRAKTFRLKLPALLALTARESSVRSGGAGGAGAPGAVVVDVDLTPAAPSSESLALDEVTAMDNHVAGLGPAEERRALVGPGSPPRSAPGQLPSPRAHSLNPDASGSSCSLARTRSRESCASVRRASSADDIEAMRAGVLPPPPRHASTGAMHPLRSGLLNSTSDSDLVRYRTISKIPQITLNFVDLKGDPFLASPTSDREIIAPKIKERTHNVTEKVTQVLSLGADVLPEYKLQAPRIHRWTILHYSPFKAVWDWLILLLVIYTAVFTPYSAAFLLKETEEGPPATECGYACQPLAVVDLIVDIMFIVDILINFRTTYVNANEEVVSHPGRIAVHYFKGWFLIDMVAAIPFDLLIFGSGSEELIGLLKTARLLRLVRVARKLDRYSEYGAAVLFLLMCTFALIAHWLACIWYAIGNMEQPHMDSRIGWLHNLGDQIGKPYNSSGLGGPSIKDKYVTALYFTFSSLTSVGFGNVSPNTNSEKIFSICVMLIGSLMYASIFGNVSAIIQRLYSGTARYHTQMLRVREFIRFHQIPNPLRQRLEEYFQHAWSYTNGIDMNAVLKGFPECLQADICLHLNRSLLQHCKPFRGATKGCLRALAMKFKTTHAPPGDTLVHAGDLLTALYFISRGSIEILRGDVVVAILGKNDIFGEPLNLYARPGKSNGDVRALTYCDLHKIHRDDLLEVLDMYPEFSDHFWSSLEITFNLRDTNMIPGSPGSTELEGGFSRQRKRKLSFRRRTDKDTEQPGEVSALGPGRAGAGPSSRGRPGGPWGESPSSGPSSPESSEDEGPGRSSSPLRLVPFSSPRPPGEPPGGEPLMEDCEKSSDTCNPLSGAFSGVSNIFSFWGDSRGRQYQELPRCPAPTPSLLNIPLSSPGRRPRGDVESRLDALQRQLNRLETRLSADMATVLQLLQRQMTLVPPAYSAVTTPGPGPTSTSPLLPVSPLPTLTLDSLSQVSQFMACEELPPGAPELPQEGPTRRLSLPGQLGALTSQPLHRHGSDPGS

Broadly, the IC50 is the concentration at which inhibition is half-maximal. By clearance is commonly meant the volume of plasma or blood freed of the substance per unit of time. A word on the bioavailability: it is the share of a dose that reaches the circulation, judged against a reference dose that is usually intravenous. On to `CCc1nc2ccc(C3CCN(CC(=O)N4CC(O)C4)CC3)cn2c1N(C)c1nc(-c2ccc(F)cc2)c(C#N)s1`, for which the IC50 amounted to 27 nM against Autotaxin [1], 2900 nM in data set [2] and 22 nM on Autotaxin [7]. Further, the clearance in data set [3] was 51.7 mL/min/kg; in data set [4], 20 mL/min/kg. Also, the TDI entry at Cytochrome P450 3A4 is “Active”. The bioavailability in [5] worked out at 12%; in data set [6], 15%.
In turn, `CCc1nc2ccc(C3CCN(CC(=O)N4CC(O)C4)CC3)cn2c1N(C)c1nc(-c2ccc(F)cc2)cs1` had an IC50 on Autotaxin [1] of 246 nM. In addition, the TDI entry on Cytochrome P450 3A4 is given as “Active”.
The like results for `CCc1nc2ccc(C3CCN(CC(=O)N4CC(O)C4)CC3)nn2c1N(C)c1nc(-c2ccc(F)cc2C#N)ns1` were, in that order, 297 nM and “Active”.
The like results for `CCc1nc2cc(C)c(C3CCN(CC(=O)N4CC(O)C4)CC3)cn2c1N(C)c1nc(-c2ccc(F)cc2)cs1` were, in that order, 811 nM and “Not Active”.
Regarding `CCc1nc2cnc(N3CCN(CC(=O)N4CC(O)C4)CC3)cn2c1N(C)c1nc(-c2ccc(F)cc2)c(C#N)s1`, the IC50 against Autotaxin [1] came out at 102 nM. The Stability entry in data set [8] and in data set [9] was “Unstable” throughout. Moreover, the TDI entry on Cytochrome P450 3A4 was “Not Active”.
Regarding `CCc1nc2ccc(N3CCN(CC(=O)N4CC(O)C4)CC3)cn2c1N(C)c1nc(-c2ccc(F)cc2)c(C#N)s1`, the values for the IC50 (on Autotaxin [1]; in data set [2]) were 26 nM and > 11000 nM, respectively. Moreover, the TDI result at Cytochrome P450 3A4 is listed as “Active”.
On to `CCc1nc2c(C)cc(C3CCN(CC(=O)N4CC(O)C4)CC3)cn2c1N(C)c1nc(-c2ccc(F)cc2)c(C#N)s1`, for which the IC50 against Autotaxin [1] amounted to 103 nM. Moreover, on Cytochrome P450 3A4, the TDI entry is reported as “Not Active”.
The like results for `CCc1nc2ccc(C3CCN(CC(=O)N4CC(O)C4)CC3)nn2c1N(C)c1ccc(C#N)c(-c2ccc(F)cc2)n1` were, in that order, 192 nM and “Active”.
The corresponding values for `CCc1nc2ccc(N3CCN(CC(=O)N4CC(O)C4)CC3)nn2c1N(C)c1nc(-c2ccc(F)cc2)c(C#N)s1` are 60 nM and “Active”.
The corresponding values for `CCc1nc2ccc(N3CCN(CC(=O)N4CC(O)C4)CC3)cn2c1N(C)c1nc(-c2ccc(F)cc2)cs1` are 274 nM and “Active”.
Turning to `Cc1ccc(=O)n(-c2ccccc2)c1`, the outcome in the data set with Mus musculus [10], in the data set on Mus musculus [11] and with Mus musculus [12] was Active.

Source of the values: ChEMBL document CHEMBL4049443, “Discovery of 2-[[2-Ethyl-6-[4-[2-(3-hydroxyazetidin-1-yl)-2-oxoethyl]piperazin-1-yl]-8-methylimidazo[1,2-a]pyridin-3-yl]methylamino]-4-(4-fluorophenyl)thiazole-5-carbonitrile (GLPG1690), a First-in-Class Autotaxin Inhibitor Undergoing Clinical Evaluation for the Treatment of Idiopathic Pulmonary …” (J Med Chem, 2017).
